Broadly, the pEC50 is the negative decadic logarithm of the EC50, by convention in mol/L. In general, CC50 refers to the concentration that lowers cell viability or growth by half.

The test system of data set [1] is Human immunodeficiency virus 1. The data set is described as follows: Antiviral activity against HIV1 3B in MT4 cells. The settings on record: Human immunodeficiency virus 1, 3B. In kind it is functional, organism-based. A digest of the protocol:
(§1)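 MT-4 cells at 4.5 × 10⁵ cells/mL were infected with 100 CCID₅₀/mL of HIV-1 or HIV-2. Viable cells were then counted after trypan blue staining, and EC₅₀ was derived from these viable-cell counts.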

The subject of data set [2] is Human immunodeficiency virus 2. The data set can be described thus: Antiviral activity against HIV2 ROD in MT4 cells. The settings on record: Human immunodeficiency virus 2, ROD. In kind it is functional, organism-based. The method in brief:
as §1

For the next data set, the system named is MT4. The data set is described as follows: Cytotoxicity against MT4 cells. In kind it is functional. The settings on record: Homo sapiens. The method in brief: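 Exponentially growing MT-4 cells were resuspended at 5 × 10⁵ cells/mL in RPMI 1640 with 20% FBS and 20% IL-2. They were infected with HIV-1 IIIB (100 × TCID₅₀ per well) for 1 h at 37 °C, with mock-infected cells run in parallel. The suspension was diluted 6-fold onto serially diluted compound and incubated for 5 days at 37 °C in 5% CO₂. MTS staining was read at 492 nm.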

Data set [3] relates to Human immunodeficiency virus 1. The data set can be described thus: Antiviral activity against HIV1 3B in CEM cells. It counts as functional, organism-based. The settings on record: Human immunodeficiency virus 1, 3B, CCRF-CEM. A digest of the protocol: (§2)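 CEM cells at 4.5 × 10⁵ cells/mL were infected with 100 CCID₅₀/mL of HIV-1 or HIV-2. Giant-cell formation was scored microscopically. EC₅₀ was the concentration preventing syncytium formation by 50%.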

For data set [4], the system named is Human immunodeficiency virus 2. The data set can be described thus: Antiviral activity against HIV2 ROD in CEM cells. In kind it is functional, organism-based. The settings on record: Human immunodeficiency virus 2, ROD, CCRF-CEM. A digest of the protocol:
as §2

The next data set has as its system Hepatitis B virus. The data set can be described thus: Antiviral activity against HBV in HepG2 2.2.15 cells. It counts as functional, organism-based. A digest of the protocol:
(§3)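 HepG2 2.2.15 cells, which produce HBV constitutively, were seeded at 5 × 10³ per well. Drug-containing medium was replaced every other day for 9 days. Virions in the supernatant were captured on anti-HBsAg plates, and their DNA was quantified by PCR against an HBV standard curve and normalized to untreated cells. For cell growth, monolayers were ethanol-fixed and stained with bisbenzimide H33342, and fluorescence was compared with untreated cells. SI = CC₅₀/EC₅₀.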

Data set [5] relates to HepG2. The data set is described as follows: Cytotoxicity against HepG2 2.2.15 cells. The conditions noted are these: Homo sapiens. It counts as functional. A digest of the protocol:
as §3

In data set [6] the test system is Cynomolgus monkey. The data set can be described thus: Metabolic stability in cynomolgus monkey liver S9 fraction. In kind it is ADME, Macaca fascicularis. The method in brief:
(§4)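 Pooled cynomolgus S9 (liver or intestinal segments), test compound 10 µM final, 37 °C, DMSO <1% final; reaction started with NADPH 2.5 mM final. Aliquots taken at 0 (preincubation), 10, 20, 30 and 60 min, quenched with cold acetonitrile, centrifuged; supernatant parent measured by LC/MS/MS. Stability given as % remaining from pre- vs postincubation peak areas.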

The subject of data set [7] is Cynomolgus monkey. The data set can be described thus: Metabolic stability in cynomolgus monkey intestine S9 fraction. It counts as ADME, Macaca fascicularis. A digest of the protocol:
as §4

Another data set has as its system CEM cells (Homo sapiens). The data set can be described thus: Cytotoxicity against CEM cells.
For data set [8], the system named is HepG2. The data set can be described thus: Selectivity index, CC50 for HepG2 2.2.15 cells/EC50 for HBV. It counts as functional. The method in brief:
as §3

pEC50: −log10 of the molar value.

Consider `COC(=O)[C@H](CC(C)C)NP(=O)(OC[C@H]1C=C[C@@H](n2cnc3c(N)ncnc32)C1)Oc1ccccc1` (stereo not given in full), for which the pEC50 in data set [1] was 6.72; in [2] it was 6.89; in data set [3] it was 6.38; in data set [4] it was 6.25; with Hepatitis B virus, 8.00. The figures for the CC50 with MT4, with HepG2 [5] and with CEM cells (Homo sapiens) were over 5 µM, 20 µM and 70 µM, respectively. The Stability with Cynomolgus monkey [6] is 0%; with Cynomolgus monkey [7], 75%.

In the case of `CCOC(=O)c1ccccc1OP(=O)(N[C@@H](C)C(=O)OC)OC[C@H]1C=C[C@@H](n2cnc3c(N)ncnc32)C1` (stereo not given in full), the pEC50 is over 6.59 in [1], 7.28 in data set [3], 7.24 in data set [4] and 8.40 in the data set with Hepatitis B virus. The CC50 in the data set with MT4 is under 4 µM; in the data set with HepG2 [5], 12 µM; in the data set on CEM cells (Homo sapiens), 4.17 µM. Moreover, the Stability in the data set with Cynomolgus monkey [6] is 25%; with Cynomolgus monkey [7], 80%.

Consider `CC(C)OC(=O)[C@H](C)NP(=O)(OC[C@H]1C=C[C@@H](n2cnc3c(N)ncnc32)C1)Oc1ccccc1` (stereo not given in full), for which the pEC50 in data set [1] is 6.82; in data set [2] it was 6.66; in data set [3] it was 6.52; in [4] it was 6.60; in the data set on Hepatitis B virus, 8.22. The CC50 is 91.4 µM in the data set on MT4, over 2 µM in the data set on HepG2 [5] and 84 µM in the data set with CEM cells (Homo sapiens). Moreover, the Stability is recorded as 8% in the data set with Cynomolgus monkey [6] and 90% in the data set with Cynomolgus monkey [7].

With `C[C@H](NP(=O)(OC[C@H]1C=C[C@@H](n2cnc3c(N)ncnc32)C1)Oc1ccccc1)C(=O)OC(C)(C)C` (stereo not given in full), the pEC50 was over 6.59 in data set [1]; 5.51 in data set [2]; 5.53 in data set [3]; 5.44 in data set [4]; 6.60 in the data set on Hepatitis B virus. Besides, the CC50 was under 25 µM in the data set with MT4, 170 µM in the data set with HepG2 [5] and 130 µM with CEM cells (Homo sapiens). For the same compound, the results for the Stability in the data set with Cynomolgus monkey [6] and in the data set with Cynomolgus monkey [7] were 1% and 96%, respectively.

For the compound `COC(=O)[C@H](CCSC)NP(=O)(OC[C@H]1C=C[C@@H](n2cnc3c(N)ncnc32)C1)Oc1ccccc1` (stereo not given in full), the pEC50 in data set [1] is 6.80; in [2], 6.68; in data set [3], 6.28; in [4], 6.00; in the data set on Hepatitis B virus, 7.52. Moreover, the CC50 in the data set on MT4 is over 5 µM; in the data set on HepG2 [5], 16 µM; in the data set with CEM cells (Homo sapiens), 85.8 µM. Besides, the Stability in the data set on Cynomolgus monkey [6] worked out at 0%; in the data set on Cynomolgus monkey [7] it was 66%.

In the case of `COC(=O)c1ccc(OP(=O)(N[C@@H](C)C(=O)OC)OC[C@H]2C=C[C@@H](n3cnc4c(N)ncnc43)C2)cc1` (stereo not given in full), the pEC50 in data set [1] is 6.92; in data set [2], 7.25; in data set [3], 6.89; in data set [4], 6.89; in the data set with Hepatitis B virus, 8.40. For the same compound, the CC50 with MT4 is over 4 µM; with HepG2 [5] it was over 2 µM; in the data set on CEM cells (Homo sapiens), 12.9 µM. Moreover, the Stability in the data set on Cynomolgus monkey [6] worked out at 7%; in the data set with Cynomolgus monkey [7], 48%.

As for `COC(=O)[C@H](Cc1ccc(O)cc1)NP(=O)(OC[C@H]1C=C[C@@H](n2cnc3c(N)ncnc32)C1)Oc1ccccc1` (stereo not given in full), the negative logarithm of the EC50 (pEC50) in data set [1] is 6.24; in data set [2] it was 6.14; in data set [3], 5.27; in data set [4], 4.74; in the data set on Hepatitis B virus, 7.30. Besides, the CC50 in the data set with MT4 is 26.9 µM; in the data set with HepG2 [5] it was over 2 µM; with CEM cells (Homo sapiens), 110 µM. Also, the Stability with Cynomolgus monkey [6] and in the data set with Cynomolgus monkey [7] was 0% each time.

Take `COC(=O)[C@H](C)NP(=O)(OC[C@H]1C=C[C@@H](n2cnc3c(N)ncnc32)C1)Oc1ccccc1` (stereo not given in full): the negative-log EC50 (pEC50) was 7.52 in data set [1]; 7.37 in data set [2]; 6.89 in data set [3]; 7.05 in data set [4]; 7.77 in the data set with Hepatitis B virus. Besides, the results for the CC50 with MT4, in the data set with HepG2 [5] and with CEM cells (Homo sapiens) were 6.4 µM, 1280 µM and 18.1 µM, respectively. In addition, the values for the Stability with Cynomolgus monkey [6] and with Cynomolgus monkey [7] were 24% and 74%, respectively. Besides, in the data set on HepG2 [8], the “Ratio CC50/EC50” value turned out to be 75000.

Turning to `CC[C@H](C)[C@H](NP(=O)(OC[C@H]1C=C[C@@H](n2cnc3c(N)ncnc32)C1)Oc1ccccc1)C(=O)OC` (stereo not given in full), the pEC50 was 6.02 in [1]; 5.95 in data set [2]; 5.68 in data set [3]; 5.46 in data set [4]; 7.22 with Hepatitis B virus. In addition, the values for the CC50 in the data set on MT4, in the data set with HepG2 [5] and with CEM cells (Homo sapiens) were over 5 µM, 76 µM and 118 µM, respectively. The Stability worked out at 0% with Cynomolgus monkey [6] and 69% in the data set on Cynomolgus monkey [7].

Regarding `CCOC(=O)c1cccc(OP(=O)(N[C@@H](C)C(=O)OC)OC[C@H]2C=C[C@@H](n3cnc4c(N)ncnc43)C2)c1` (stereo not given in full), the negative-log EC50 (pEC50) in data set [1] is 7.28; in data set [2], 7.48; in data set [3] it was 7.19; in data set [4], 7.10; in the data set with Hepatitis B virus, 8.40. Further, the CC50 in the data set with MT4 is 4.39 µM; with HepG2 [5], over 2 µM; in the data set with CEM cells (Homo sapiens), 8.39 µM. Moreover, the Stability with Cynomolgus monkey [6] was determined as 19%; in the data set with Cynomolgus monkey [7], 42%.

With `C[C@H](NP(=O)(OC[C@H]1C=C[C@@H](n2cnc3c(N)ncnc32)C1)Oc1ccccc1)C(=O)OCC(C)(C)C` (stereo not given in full), the negative-log EC50 (pEC50) is 7.37 in [1]; 7.52 in data set [2]; 7.17 in data set [3]; 7.08 in data set [4]; 8.52 in the data set on Hepatitis B virus. The cytotoxic concentration (CC50) in the data set on MT4 was over 10 µM; with HepG2 [5], 13 µM; in the data set on CEM cells (Homo sapiens), 19.5 µM. In addition, the Stability in the data set on Cynomolgus monkey [6] came out at 0%; in the data set with Cynomolgus monkey [7] it was 57%.

`COC(=O)[C@H](CCCCN)NP(=O)(OC[C@H]1C=C[C@@H](n2cnc3c(N)ncnc32)C1)Oc1ccccc1.O=C(O)C(F)(F)F` (stereo not given in full): the pEC50 in data set [1] was 4.82; in data set [2], 4.57; in data set [3], 4.60; in [4], 3.82; with Hepatitis B virus, 5.70. Also, the 50% cytotoxic concentration (CC50) was over 25 µM with MT4, over 100 µM in the data set with HepG2 [5] and over 250 µM in the data set with CEM cells (Homo sapiens). Further, the Stability is given as 95% in the data set with Cynomolgus monkey [6] and 17% in the data set on Cynomolgus monkey [7].

With `COC(=O)[C@@H](NP(=O)(OC[C@H]1C=C[C@@H](n2cnc3c(N)ncnc32)C1)Oc1ccccc1)C(C)C` (stereo not given in full), the pEC50 in data set [1] is 6.19; in data set [2] it was 5.98; in data set [3], 6.00; in [4], 5.35; in the data set with Hepatitis B virus it was 7.70. The CC50 was under 25 µM in the data set on MT4, 120 µM in the data set on HepG2 [5] and 167 µM in the data set with CEM cells (Homo sapiens). Also, the Stability in the data set with Cynomolgus monkey [6] was found to be 2%; with Cynomolgus monkey [7], 91%.

As for `COC(=O)C[C@H](NP(=O)(OC[C@H]1C=C[C@@H](n2cnc3c(N)ncnc32)C1)Oc1ccccc1)C(=O)OC` (stereo not given in full), the pEC50 in data set [1] was 6.49; in [2] it was 6.59; in [3], 5.96; in [4], 5.46; in the data set on Hepatitis B virus, 7.30. Further, the CC50 was over 16 µM with MT4, over 2 µM in the data set on HepG2 [5] and over 50 µM in the data set on CEM cells (Homo sapiens). In addition, the Stability was determined as 4% in the data set with Cynomolgus monkey [6] and 8% in the data set on Cynomolgus monkey [7].

`COC(=O)CNP(=O)(OC[C@H]1C=C[C@@H](n2cnc3c(N)ncnc32)C1)Oc1ccccc1` (stereo not given in full): the pEC50 in data set [1] was 5.36; in [2] it was 5.24; in data set [3], 4.87; in data set [4], 4.70; with Hepatitis B virus it was 7.07. Besides, the CC50 in the data set with MT4 is over 100 µM; with HepG2 [5], over 2 µM; in the data set with CEM cells (Homo sapiens), at least 250 µM. For the same compound, the Stability in the data set with Cynomolgus monkey [6] turned out to be 46%; with Cynomolgus monkey [7] it was 85%.

The values are drawn from ChEMBL document CHEMBL1138881, “Application of phosphoramidate ProTide technology significantly improves antiviral potency of carbocyclic adenosine derivatives” (J Med Chem, 2006).
